Data published in ChEMBL document CHEMBL1153905, “Functionalized 3-benzylidene-indolin-2-ones: inducers of NAD(P)H-quinone oxidoreductase 1 (NQO1) with antiproliferative activity” (Bioorg Med Chem, 2009).

Key:
[1] = Cytotoxicity against mouse Hepa-1c1c7 cells after 48 hrs by MTT assay; type: cell-based; details: hepa-1c1c7, 48 h
Procedure, shortened: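 Murine hepatoma cells in α-MEM with 10% heat- and charcoal-treated fetal calf serum, passages 6–17; MTT read-out as for the cancer lines but with 48 h compound exposure. Highest concentration tested 25 µM. IC50 from survival-versus-concentration curve; mean and SD, n = 3.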

[2] = system: HCT-116; experiment: Cell cycle arrest in human HCT116 cells released from G1 block assessed as accumulation at G2/M phase at 30 uM after 24 hrs by flow cytometry; type: functional
[3] = system: HCT-116; experiment: Cell cycle arrest in human HCT116 cells released from G1 block assessed as accumulation at S phase at 30 uM after 24 hrs by flow cytometry; type: functional
[4] = system: MCF7; experiment: Selectivity ratio of IC50 for human CCL186 cells to IC50 for human MCF7 cells
Procedure, shortened: (§1)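 MTT assay. MCF7 and CCL186 cells were grown in EMEM/10% FBS, HCT116 in McCoy's 5A/10% FBS. Seeding was 10,000 (MCF7), 4000 (HCT116) and 5000 (CCL186) cells per well, 24 h. Compound exposure was 72 h, DMSO ≤1% final. MTT 0.5 mg/ml for 3 h, formazan dissolved in DMSO, A590. IC50 came from sigmoidal survival curves, with 3 separate occasions per concentration. Ratio = IC50 CCL186 / IC50 of the cancer line.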

[5] = system: HCT-116; experiment: Cell cycle arrest in human HCT116 cells released from G1 block assessed as accumulation at sub G1 phase at 30 uM after 24 hrs by flow cytometry; type: functional
[6] = system: HCT-116; experiment: Antiproliferative activity against human HCT116 cells after 72 hrs by MTT assay; type: functional, cell-based; details: HCT-116, 72 h
Procedure, shortened: (§2)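 Cells seeded at 10,000 (MCF7), 4000 (HCT116) or 5000 (CCL186) per well and grown 24 h; MCF7 and CCL186 in EMEM with pyruvate, glutamine, 10% FBS; HCT116 in McCoy's 5A with 10% FBS. Compounds from DMSO stocks (≤1% DMSO final), 72 h exposure; MTT 0.5 mg/ml for 3 h, formazan in DMSO read at 590 nm. IC50 from sigmoidal survival curve, three separate occasions.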

[7] = system: HCT-116; experiment: Cell cycle arrest in human HCT116 cells released from G1 block assessed as accumulation at G1 phase at 30 uM after 24 hrs by flow cytometry; type: functional
[8] = system: HCT-116; experiment: Cell cycle arrest in human HCT116 cells released from G2 block assessed as accumulation at G1 phase at 30 uM after 24 hrs by flow cytometry; type: functional
[9] = system: MCF7; experiment: Antiproliferative activity against human MCF7 cells after 72 hrs by MTT assay; type: functional, cell-based; details: MCF7, 72 h; procedure, shortened: as §2
[10] = system: HCT-116; experiment: Cell cycle arrest in human HCT116 cells released from G2 block assessed as accumulation at G2/M phase at 30 uM after 24 hrs by flow cytometry; type: functional
[11] = Selectivity ratio of IC50 for human CCL186 cells to IC50 for human HCT116 cells; type: ADME, cell-based, HCT-116; details: CCL186 cells and HCT116 cells, read-out: Ratio IC50; procedure, shortened: as §1
[12] = system: HCT-116; experiment: Cell cycle arrest in human HCT116 cells released from G2 block assessed as accumulation at S phase at 30 uM after 24 hrs by flow cytometry; type: functional
[13] = Antiproliferative activity against human CCL186 cells after 72 hrs by MTT assay; type: cell-based; details: CCL186, 72 h; procedure, shortened: as §2
[14] = system: HCT-116; experiment: Cell cycle arrest in human HCT116 cells released from G2 block assessed as accumulation at sub G1 phase at 30 uM after 24 hrs by flow cytometry; type: functional
[15] = system: HCT-116; experiment: Cell cycle arrest in human HCT116 cells released from G2 block assessed as accumulation at G2/M phase at 10 uM after 24 hrs by flow cytometry; type: functional
[16] = system: HCT-116; experiment: Cell cycle arrest in human HCT116 cells released from G1 block assessed as accumulation at G1 phase at 10 uM after 24 hrs by flow cytometry; type: functional
[17] = target: T1, CYP1A1 (Mus musculus, UniProt P00184); experiment: Induction of CYP1A1 activity in mouse Hepa-1c1c7 cells assessed as induction ratio at 0.05 uM after 48 hrs by EROD assay relative to control; type: ADME, cell-based
T1 sequence (P00184 whole entry): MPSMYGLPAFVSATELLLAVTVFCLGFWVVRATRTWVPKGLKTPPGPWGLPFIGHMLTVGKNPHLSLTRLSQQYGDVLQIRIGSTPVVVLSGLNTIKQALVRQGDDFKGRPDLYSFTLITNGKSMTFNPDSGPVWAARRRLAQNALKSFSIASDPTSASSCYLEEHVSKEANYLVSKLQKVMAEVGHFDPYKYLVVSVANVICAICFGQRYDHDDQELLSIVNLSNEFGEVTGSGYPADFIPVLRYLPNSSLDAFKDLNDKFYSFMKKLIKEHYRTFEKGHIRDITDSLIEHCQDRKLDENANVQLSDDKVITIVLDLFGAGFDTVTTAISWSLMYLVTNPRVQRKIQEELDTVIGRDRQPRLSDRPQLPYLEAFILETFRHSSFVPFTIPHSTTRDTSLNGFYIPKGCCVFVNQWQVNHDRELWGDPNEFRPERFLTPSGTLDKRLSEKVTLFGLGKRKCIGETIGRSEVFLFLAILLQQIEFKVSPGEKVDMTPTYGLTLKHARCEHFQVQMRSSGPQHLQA
Procedure, shortened: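 About 10,000 Hepa1c1c7 cells/well cultured 24 h, then compound (0.5% DMSO final) for 48 h, at roughly 4 × the concentration doubling NQO1 activity. After PBS wash, cells given 5 µM 7-ethoxyresorufin plus 2 mM salicylamide, 37 °C, 40 min; resorufin fluorescence ex 530/em 590 nm, corrected for compound fluorescence. Ratio = (treated − blank)/(DMSO control − blank); mean ± SD, n = 3.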

[18] = system: HCT-116; experiment: Cell cycle arrest in human HCT116 cells released from G1 block assessed as accumulation at S phase at 10 uM after 24 hrs by flow cytometry; type: functional
[19] = system: HCT-116; experiment: Cell cycle arrest in human HCT116 cells released from G1 block assessed as accumulation at G2/M phase at 10 uM after 24 hrs by flow cytometry; type: functional
[20] = system: HCT-116; experiment: Cell cycle arrest in human HCT116 cells released from G2 block assessed as accumulation at sub G1 phase at 10 uM after 24 hrs by flow cytometry; type: functional
[21] = system: HCT-116; experiment: Cell cycle arrest in human HCT116 cells released from G2 block assessed as accumulation at G1 phase at 10 uM after 24 hrs by flow cytometry; type: functional
[22] = system: HCT-116; experiment: Cell cycle arrest in human HCT116 cells released from G1 block assessed as accumulation at sub G1 phase at 10 uM after 24 hrs by flow cytometry; type: functional
[23] = system: HCT-116; experiment: Cell cycle arrest in human HCT116 cells released from G2 block assessed as accumulation at S phase at 10 uM after 24 hrs by flow cytometry; type: functional
[24] = target: NAD(P)H dehydrogenase [quinone] 1 (Mus musculus) (UniProt Q64669); experiment: Induction of NQO1 activity in mouse Hepa-1c1c7 cells assessed as induction ratio at 0.05 uM after 48 hrs by MTT assay relative to control; type: cell-based
Chain of NAD(P)H dehydrogenase [quinone] 1 (Mus musculus) (Q64669 whole entry): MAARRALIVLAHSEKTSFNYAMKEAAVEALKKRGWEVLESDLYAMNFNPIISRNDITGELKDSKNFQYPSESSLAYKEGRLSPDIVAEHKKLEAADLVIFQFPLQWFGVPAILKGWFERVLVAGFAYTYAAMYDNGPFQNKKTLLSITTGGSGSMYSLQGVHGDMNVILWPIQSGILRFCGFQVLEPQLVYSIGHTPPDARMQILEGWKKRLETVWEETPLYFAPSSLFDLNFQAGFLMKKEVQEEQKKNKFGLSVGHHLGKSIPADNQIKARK
Procedure, shortened: (§3)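 Hepa1c1c7 cells, 10,000 per well, 24 h, were then treated 48 h (DMSO ≤0.5%). Digitonin/EDTA lysates were assayed for menadione-dependent MTT-formazan formation using a G6P/G6PDH NADPH-generating mix with FAD at pH 7.4. The reaction ran 5 min, was stopped with dicoumarol, and read at A590. Degree of induction = (A test − blank)/(A control − blank). Ratios were read off the induction–concentration plot at the EROD test concentration.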

[25] = target: T1, CYP1A1; experiment: Induction of CYP1A1 activity in mouse Hepa-1c1c7 cells assessed as induction ratio at 15 uM by EROD assay relative to control; type: ADME, cell-based
Procedure, shortened: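 Hepa1c1c7 cells were seeded at 10,000 per well and grown 24 h. They were then exposed 48 h to compound (final DMSO 0.5% v/v) at about 4 × the NQO1 CD. After a PBS wash, cells got 5 µM 7-ethoxyresorufin plus 2 mM salicylamide in medium, 37 °C, 40 min. Resorufin was read at ex 530/em 590 nm, corrected for compound fluorescence. Ratio = (F treated − blank)/(F DMSO control − blank); mean ± SD, n = 3.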

[26] = target: NAD(P)H dehydrogenase [quinone] 1 (Mus musculus) (UniProt Q64669); experiment: Induction of NQO1 activity in mouse Hepa-1c1c7 cells assessed as induction ratio at 15 uM after 48 hrs by MTT assay relative to control; type: cell-based; procedure, shortened: as §3

IC50 [6]	IC50 [9]	SMILES	IC50 [1]	Ratio IC50 [4]	selectivity ratio [11]	IC50 [13]	Activity [15]	Activity [16]	Activity [18]	Activity [19]	Activity [20]	Activity [21]	Activity [22]	Activity [23]	further results
3.9 µM	19.6 µM	O=C1Nc2ccccc2/C1=C\c1cccc2ccccc12	18.6 µM	6.4	1.3	25 µM	–	–	–	–	–	–	–	–	Activity [2]: 38.42%; Activity [3]: 26.91%; Activity [5]: 2.96%; Activity [7]: 32.69%; Activity [8]: 51.32%; Activity [10]: 28.26%; Activity [12]: 14.61%; Activity [14]: 5.68%
5.1 µM	7.7 µM	COc1ccc(OC)c(/C=C2/C(=O)Nc3ccccc32)c1	> 25 µM	3.5	2.4	18.1 µM	34.26%	24.24%	26.68%	46.51%	9.83%	39.33%	2.64%	16.68%	fold induction at 48 h, 0.05 µM [17]: 3.08; Ratio [24]: 3.32
4.8 µM	6.2 µM	COc1cccc(OC)c1/C=C1/C(=O)Nc2ccccc21	13.9 µM	3.7	2.9	17.8 µM	44.99%	20.86%	16%	59.63%	9.51%	32.97%	3.52%	12.42%	–
–	–	O=C1Nc2ccccc2/C1=C\c1ccc(F)cc1F	> 25 µM	–	–	–	–	–	–	–	–	–	–	–	fold induction at 15 µM [25]: 1.89; Ratio [26]: 5.06
